Source: ChEMBL document CHEMBL1275486, “Kinetic characterization of VIM-7, a divergent member of the VIM metallo-beta-lactamase family” (Antimicrob Agents Chemother, 2008)

Assays:
[1] = system: Escherichia coli; test: Activity of Escherichia coli beta-lactamase VIM-1 by spectrophotometry
[2] = system: Escherichia coli; test: Ratio of Kcat to Km for Escherichia coli beta-lactamase VIM-1 by spectrophotometry
[3] = system: CCN1CCN(C(=O)N[C@@H](C(=O)N[C@@H]2C(=O)N3[C@@H]2SC(C)(C)[C@@H]3C(=O)O)c2ccccc2)C(=O)C1=O; test: (§1) Activity of Pseudomonas aeruginosa beta-lactamase VIM-7 by spectrophotometry; conditions: 07-406
Outline: (§2)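 Recombinant enzyme was expressed in E. coli BL21(DE3) from pET-26b and purified from the periplasm to >99%, with concentration taken from A280. Hydrolysis was followed spectrophotometrically at 25°C in 50 mM sodium cacodylate pH 7.0 with 100 μM ZnCl2 and 0.1 mg/ml BSA. Km and kcat came from initial velocity versus substrate concentration. Some Km values were taken as competitive Ki against nitrocefin reporter.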

[4] = system: CO/N=C(\C(=O)N[C@@H]1C(=O)N2C(C(=O)O)=C(COC(N)=O)CS[C@H]12)c1ccco1; test: as §1; conditions: 07-406; outline: as §2
[5] = system: CC1(C)S[C@@H]2[C@H](NC(=O)Cc3ccccc3)C(=O)N2[C@H]1C(=O)O; test: as §1; conditions: 07-406; outline: as §2
[6] = system: C[C@@H](O)[C@H]1C(=O)N2C(C(=O)O)=C(S[C@@H]3CN[C@H](C(=O)Nc4cccc(C(=O)O)c4)C3)[C@H](C)[C@H]12; test: as §1; conditions: 07-406; outline: as §2
[7] = system: C[C@@H](O)[C@H]1C(=O)N2C(C(=O)O)=C(S[C@@H]3CN[C@H](C(=O)N(C)C)C3)[C@H](C)[C@H]12; test: as §1; conditions: 07-406; outline: as §2
[8] = system: C[C@@H](O)[C@H]1C(=O)N2C(C(=O)O)=C(SCCNC=N)C[C@H]12; test: as §1; conditions: 07-406; outline: as §2
[9] = system: O=C(O)[C@H]1/C(=C/CO)O[C@@H]2CC(=O)N21; test: as §1; conditions: 07-406; outline: as §2
[10] = system: CC1(C)S[C@@H]2[C@H](NC(=O)C(C(=O)O)c3ccccc3)C(=O)N2[C@H]1C(=O)O; test: as §1; conditions: 07-406; outline: as §2
[11] = system: C[C@H]1[C@H](NC(=O)/C(=N\OC(C)(C)C(=O)O)c2csc(N)n2)C(=O)N1S(=O)(=O)O; test: as §1; conditions: 07-406; outline: as §2
[12] = system: C[C@]1(Cn2ccnn2)[C@H](C(=O)O)N2C(=O)C[C@H]2S1(=O)=O; test: as §1; conditions: 07-406; outline: as §2
[13] = system: CC(C)(O/N=C(\C(=O)N[C@@H]1C(=O)N2C(C(=O)[O-])=C(C[n+]3ccccc3)CS[C@H]12)c1csc(N)n1)C(=O)O; test: as §1; conditions: 07-406; outline: as §2
[14] = system: CO[C@@]1(NC(=O)Cc2cccs2)C(=O)N2C(C(=O)O)=C(COC(N)=O)CS[C@@H]21; test: as §1; conditions: 07-406; outline: as §2
[15] = system: CO/N=C(\C(=O)N[C@@H]1C(=O)N2C(C(=O)[O-])=C(C[N+]3(C)CCCC3)CS[C@H]12)c1csc(N)n1; test: as §1; conditions: 07-406; outline: as §2
[16] = system: CC1(C)S[C@@H]2[C@H](NC(=O)[C@H](NC(=O)N3CCNC3=O)c3ccccc3)C(=O)N2[C@H]1C(=O)O; test: as §1; conditions: 07-406; outline: as §2
[17] = system: CC1(C)S[C@@H]2[C@H](NC(=O)[C@H](N)c3ccccc3)C(=O)N2[C@H]1C(=O)O; test: as §1; conditions: 07-406; outline: as §2
[18] = system: O=C(Cc1cccs1)N[C@@H]1C(=O)N2C(C(=O)[O-])=C(C[n+]3ccccc3)CS[C@H]12; test: as §1; conditions: 07-406; outline: as §2
[19] = system: CC1(C)[C@H](C(=O)O)N2C(=O)C[C@H]2S1(=O)=O; test: as §1; conditions: 07-406; outline: as §2
[20] = system: O=C(Cc1cccs1)N[C@@H]1C(=O)N2C(C(=O)O)=C(/C=C/c3ccc([N+](=O)[O-])cc3[N+](=O)[O-])CS[C@H]12; test: as §1; conditions: 07-406; outline: as §2
[21] = system: CC(=O)OCC1=C(C(=O)O)N2C(=O)[C@@H](NC(=O)Cc3cccs3)[C@H]2SC1; test: as §1; conditions: 07-406; outline: as §2
[22] = system: Cc1onc(-c2ccccc2Cl)c1C(=O)N[C@@H]1C(=O)N2[C@@H]1SC(C)(C)[C@@H]2C(=O)O; test: as §1; conditions: 07-406; outline: as §2
[23] = system: CO/N=C(\C(=O)N[C@@H]1C(=O)N2C(C(=O)O)=C(COC(C)=O)CS[C@H]12)c1csc(N)n1; test: as §1; conditions: 07-406; outline: as §2
[24] = system: CO[C@@]1(NC(=O)C(C(=O)O)c2ccc(O)cc2)C(=O)N2C(C(=O)O)=C(CSc3nnnn3C)CO[C@@H]21; test: as §1; conditions: 07-406; outline: as §2
[25] = system: CCN1CCN(C(=O)N[C@@H](C(=O)N[C@@H]2C(=O)N3[C@@H]2SC(C)(C)[C@@H]3C(=O)O)c2ccccc2)C(=O)C1=O; test: (§3) Ratio of Kcat to Km for Pseudomonas aeruginosa beta-lactamase VIM-7 by spectrophotometry; conditions: 07-406; outline: as §2
[26] = system: CO/N=C(\C(=O)N[C@@H]1C(=O)N2C(C(=O)O)=C(COC(N)=O)CS[C@H]12)c1ccco1; test: as §3; conditions: 07-406; outline: as §2
[27] = system: CC1(C)S[C@@H]2[C@H](NC(=O)Cc3ccccc3)C(=O)N2[C@H]1C(=O)O; test: as §3; conditions: 07-406; outline: as §2
[28] = system: C[C@@H](O)[C@H]1C(=O)N2C(C(=O)O)=C(S[C@@H]3CN[C@H](C(=O)Nc4cccc(C(=O)O)c4)C3)[C@H](C)[C@H]12; test: as §3; conditions: 07-406; outline: as §2
[29] = system: C[C@@H](O)[C@H]1C(=O)N2C(C(=O)O)=C(S[C@@H]3CN[C@H](C(=O)N(C)C)C3)[C@H](C)[C@H]12; test: as §3; conditions: 07-406; outline: as §2
[30] = system: C[C@@H](O)[C@H]1C(=O)N2C(C(=O)O)=C(SCCNC=N)C[C@H]12; test: as §3; conditions: 07-406; outline: as §2
[31] = system: O=C(O)[C@H]1/C(=C/CO)O[C@@H]2CC(=O)N21; test: as §3; conditions: 07-406; outline: as §2
[32] = system: CC1(C)S[C@@H]2[C@H](NC(=O)C(C(=O)O)c3ccccc3)C(=O)N2[C@H]1C(=O)O; test: as §3; conditions: 07-406; outline: as §2
[33] = system: C[C@]1(Cn2ccnn2)[C@H](C(=O)O)N2C(=O)C[C@H]2S1(=O)=O; test: as §3; conditions: 07-406; outline: as §2
[34] = system: CC(C)(O/N=C(\C(=O)N[C@@H]1C(=O)N2C(C(=O)[O-])=C(C[n+]3ccccc3)CS[C@H]12)c1csc(N)n1)C(=O)O; test: as §3; conditions: 07-406; outline: as §2
[35] = system: CO[C@@]1(NC(=O)Cc2cccs2)C(=O)N2C(C(=O)O)=C(COC(N)=O)CS[C@@H]21; test: as §3; conditions: 07-406; outline: as §2
[36] = system: CO/N=C(\C(=O)N[C@@H]1C(=O)N2C(C(=O)[O-])=C(C[N+]3(C)CCCC3)CS[C@H]12)c1csc(N)n1; test: as §3; conditions: 07-406; outline: as §2
[37] = system: CC1(C)S[C@@H]2[C@H](NC(=O)[C@H](NC(=O)N3CCNC3=O)c3ccccc3)C(=O)N2[C@H]1C(=O)O; test: as §3; conditions: 07-406; outline: as §2
[38] = system: CC1(C)S[C@@H]2[C@H](NC(=O)[C@H](N)c3ccccc3)C(=O)N2[C@H]1C(=O)O; test: as §3; conditions: 07-406; outline: as §2
[39] = system: O=C(Cc1cccs1)N[C@@H]1C(=O)N2C(C(=O)[O-])=C(C[n+]3ccccc3)CS[C@H]12; test: as §3; conditions: 07-406; outline: as §2
[40] = system: CC1(C)[C@H](C(=O)O)N2C(=O)C[C@H]2S1(=O)=O; test: as §3; conditions: 07-406; outline: as §2
[41] = system: O=C(Cc1cccs1)N[C@@H]1C(=O)N2C(C(=O)O)=C(/C=C/c3ccc([N+](=O)[O-])cc3[N+](=O)[O-])CS[C@H]12; test: as §3; conditions: 07-406; outline: as §2
[42] = system: CC(=O)OCC1=C(C(=O)O)N2C(=O)[C@@H](NC(=O)Cc3cccs3)[C@H]2SC1; test: as §3; conditions: 07-406; outline: as §2
[43] = system: Cc1onc(-c2ccccc2Cl)c1C(=O)N[C@@H]1C(=O)N2[C@@H]1SC(C)(C)[C@@H]2C(=O)O; test: as §3; conditions: 07-406; outline: as §2
[44] = system: CO/N=C(\C(=O)N[C@@H]1C(=O)N2C(C(=O)O)=C(COC(C)=O)CS[C@H]12)c1csc(N)n1; test: as §3; conditions: 07-406; outline: as §2
[45] = system: CO[C@@]1(NC(=O)C(C(=O)O)c2ccc(O)cc2)C(=O)N2C(C(=O)O)=C(CSc3nnnn3C)CO[C@@H]21; test: as §3; conditions: 07-406; outline: as §2

Chain of Metallo-b-lactamase (Pseudomonas aeruginosa), Q840P9 (Q840P9 whole entry): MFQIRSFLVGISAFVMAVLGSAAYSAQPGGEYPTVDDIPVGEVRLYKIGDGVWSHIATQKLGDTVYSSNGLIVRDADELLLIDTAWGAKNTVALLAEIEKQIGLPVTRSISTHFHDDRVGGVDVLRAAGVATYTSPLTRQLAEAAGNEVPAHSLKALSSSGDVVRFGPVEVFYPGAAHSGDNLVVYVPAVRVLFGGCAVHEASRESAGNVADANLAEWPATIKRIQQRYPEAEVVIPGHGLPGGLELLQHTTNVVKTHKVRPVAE

C[C@]1(Cn2ccnn2)[C@H](C(=O)O)N2C(=O)C[C@H]2S1(=O)=O showed a Km [1] of 340 µM, a kcat [1] of 5.3 s⁻¹ and a kcat/Km [2] of 16000 M⁻¹ s⁻¹.

For O=C(Cc1cccs1)N[C@@H]1C(=O)N2C(C(=O)[O-])=C(C[n+]3ccccc3)CS[C@H]12, the Km [1] was 30 µM, the kcat [1] was 315 s⁻¹ and the kcat/Km [2] was 1.05e+07 M⁻¹ s⁻¹.

CC(C)(O/N=C(\C(=O)N[C@@H]1C(=O)N2C(C(=O)[O-])=C(C[n+]3ccccc3)CS[C@H]12)c1csc(N)n1)C(=O)O gave a Km [1] of 800 µM, a kcat [1] of 60 s⁻¹ and a kcat/Km [2] of 75000 M⁻¹ s⁻¹.

“Metallo-b-lactamase (Pseudomonas aeruginosa), Q840P9” was tested, and the Km [3] was 26 µM, the kcat [3] was 140 s⁻¹ and the Km [4] was 29 µM. The kcat [4] was 16 s⁻¹, the Km [5] was 17 µM and the kcat [5] was 430 s⁻¹. For the same compound, the Km [6] was 28 µM, the kcat [6] was 8 s⁻¹ and the Km [7] was 38 µM. It also gave a kcat [7] of 42 s⁻¹, a Km [8] of 27 µM and a kcat [8] of 100 s⁻¹. It also gave a Km [9] of 940 µM, a kcat [9] of 2.3 s⁻¹ and a Km [10] of 84 µM. For the same compound, the kcat [10] was 1200 s⁻¹, the Km [11] was 2700 µM and the Km [12] was 3500 µM. It also gave a kcat [12] of 68 s⁻¹, a Km [13] of 120 µM and a kcat [13] of 1.4 s⁻¹. The Km [14] was 68 µM, the kcat [14] was 10 s⁻¹ and the Km [15] was 580 µM. It also gave a kcat [15] of 5.3 s⁻¹, a Km [16] of 66 µM and a kcat [16] of 78 s⁻¹. For the same compound, the Km [17] was 15 µM, the kcat [17] was 190 s⁻¹ and the Km [18] was 250 µM. It also gave a kcat [18] of 180 s⁻¹, a Km [19] of 740 µM and a kcat [19] of 110 s⁻¹. It also gave a Km [20] of 58 µM, a kcat [20] of 1500 s⁻¹ and a Km [21] of 45 µM. For the same compound, the kcat [21] was 180 s⁻¹, the Km [22] was 860 µM and the kcat [22] was 2500 s⁻¹. For the same compound, the Km [23] was 22 µM, the kcat [23] was 56 s⁻¹ and the Km [24] was 75 µM. The kcat [24] was 230 s⁻¹, the kcat/Km [25] was 5.4e+06 M⁻¹ s⁻¹ and the kcat/Km [26] was 550000 M⁻¹ s⁻¹. The kcat/Km [27] was 2.5e+07 M⁻¹ s⁻¹, the kcat/Km [28] was 290000 M⁻¹ s⁻¹ and the kcat/Km [29] was 1.1e+06 M⁻¹ s⁻¹. For the same compound, the kcat/Km [30] was 3.7e+06 M⁻¹ s⁻¹, the kcat/Km [31] was 2500 M⁻¹ s⁻¹ and the kcat/Km [32] was 1.4e+07 M⁻¹ s⁻¹. It also gave a kcat/Km [33] of 19000 M⁻¹ s⁻¹, a kcat/Km [34] of 12000 M⁻¹ s⁻¹ and a kcat/Km [35] of 150000 M⁻¹ s⁻¹. The kcat/Km [36] was 9100 M⁻¹ s⁻¹, the kcat/Km [37] was 1.2e+06 M⁻¹ s⁻¹ and the kcat/Km [38] was 1.3e+07 M⁻¹ s⁻¹. For the same compound, the kcat/Km [39] was 720000 M⁻¹ s⁻¹, the kcat/Km [40] was 150000 M⁻¹ s⁻¹ and the kcat/Km [41] was 2.6e+07 M⁻¹ s⁻¹. The kcat/Km [42] was 4e+06 M⁻¹ s⁻¹, the kcat/Km [43] was 2.9e+06 M⁻¹ s⁻¹ and the kcat/Km [44] was 2.6e+06 M⁻¹ s⁻¹. For the same compound, the kcat/Km [45] was 3.1e+06 M⁻¹ s⁻¹.

CC1(C)[C@H](C(=O)O)N2C(=O)C[C@H]2S1(=O)=O showed a Km [1] of 200 µM, a kcat [1] of 10 s⁻¹ and a kcat/Km [2] of 50000 M⁻¹ s⁻¹.
